Assays:
[1] = tested on: Leishmania donovani; assay: Antileishmanial activity against Leishmania donovani Dd8 promastigote forms after 48 hrs by neubauer hemocytometer method; type: functional; settings: for IC50: Dd8, 48 h
Outline: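 Promastigotes of L. donovani Dd8 strain exposed 48 h to increasing concentrations of test agent; percent viability scored, IC50 derived.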

[2] = tested on: THP-1; assay: Cytotoxicity against human PMA-differentaited THP1 cells after 24 hrs by MTT assay; type: cell-based; settings: THP-1, 24 h
[3] = Selectivity index, ratio of IC50 for human PMA-differentaited THP1 cells to IC50 for promastigote form of Leishmania donovani Dd8; type: toxicity; settings: PMA-differentiated THP1 cells, read-out: Ratio IC50
Outline: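 Ratio of IC50 against THP-1 macrophages (normal cells) to IC50 against L. donovani promastigotes.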

[4] = tested on: THP-1; assay: Cytotoxicity against human PMA-differentaited THP1 cells assessed as cell viability at 100 uM after 24 hrs by MTT assay; type: cell-based; settings: thp-1, 24 h

Structure (SMILES)	IC50 [1] [µM]	Activity [1]	IC50 [2] [µM]	selectivity ratio [3]	Activity [4]
N[C@@H](Cc1c[nH]c2ccccc12)C(=O)OCc1cn(-c2ccc([N+](=O)[O-])cc2)nn1	119		174	1.47	
COc1ccc(-n2cc(COC(=O)[C@@H](N)Cc3c[nH]c4ccccc34)nn2)cc1	94.5	Dose-dependent effect	195	2.06	Non-Toxic
N[C@@H](Cc1ccccc1)C(=O)OCc1cn(-c2ccccc2)nn1	163		504	3.09	
N[C@@H](Cc1c[nH]c2ccccc12)C(=O)OCc1cn(-c2ccccc2)nn1	138		191	1.39	
N[C@@H](Cc1c[nH]c2ccccc12)C(=O)OCc1cn(-c2ccc(F)cc2)nn1	151		352	2.32	
N[C@@H](Cc1c[nH]c2ccccc12)C(=O)OCc1cn(-c2ccc(Cl)cc2)nn1	129		317	2.46	
N[C@@H](Cc1ccccc1)C(=O)OCc1cn(-c2ccc([N+](=O)[O-])cc2)nn1	171		180	1.05	
CCCCCCCCCCCCCCCCOP(=O)([O-])OCC[N+](C)(C)C [MILTEFOSINE]	27.1		54.1	1.99	

More lines, main results first:

IC50 [1] [µM]	Structure (SMILES)	Activity [1]	IC50 [2] [µM]	selectivity ratio [3]	Activity [4]
96.9	O=C(OCc1cn(-c2ccccc2)nn1)[C@@H]1CCCN1	Dose-dependent effect	780	8.05	Non-Toxic
122	O=C(OCc1cn(-c2ccc(F)cc2)nn1)[C@@H]1CCCN1		309	2.54	
88.8	Cc1ccc(-n2cc(COC(=O)[C@@H](N)Cc3ccccc3)nn2)cc1	Dose-dependent effect	292	3.28	Non-Toxic
157	O=C(OCc1cn(-c2ccc(Cl)cc2)nn1)[C@@H]1CCCN1		346	2.2	
99.4	Cc1ccc(-n2cc(COC(=O)[C@@H](N)Cc3c[nH]c4ccccc34)nn2)cc1		293	2.95	
175	Cc1ccc(-n2cc(COC(=O)[C@@H]3CCCN3)nn2)cc1		421	2.4	
144	COc1ccc(-n2cc(COC(=O)[C@@H](N)Cc3ccccc3)nn2)cc1		260	1.8	
133	N[C@@H](Cc1ccccc1)C(=O)OCc1cn(-c2ccc(F)cc2)nn1		196	1.48	
189	O=C(OCc1cn(-c2ccc([N+](=O)[O-])cc2)nn1)[C@@H]1CCCN1		344	1.82	
104	COc1ccc(-n2cc(COC(=O)[C@@H]3CCCN3)nn2)cc1		218	2.11	
132	N[C@@H](Cc1ccccc1)C(=O)OCc1cn(-c2ccc(Cl)cc2)nn1		389	2.94	
